According to ChEMBL document CHEMBL1629527, “In vitro antifungal activities of bis(alkylpyridinium)alkane compounds against pathogenic yeasts and molds” (Antimicrob Agents Chemother, 2010):

Legend:
Fusarium solani [1] = experiment: Antifungal activity against Fusarium solani 04-203102 after 48 to 72 hrs; type: functional
Procedure, shortened: (§1)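 After the broth microdilution MIC read, suspension from every well without visible growth was plated onto Sabouraud dextrose agar and incubated at 35°C, up to 7 days for molds. MFC was taken as the lowest drug concentration with no colonies.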

Cryptococcus neoformans [2] = experiment: Antifungal activity against Cryptococcus neoformans ATCC 90112 after 48 to 72 hrs; type: functional
Procedure, shortened: (§2)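 MFC: after the MIC read, 30-μl aliquots from each well without visible growth were plated onto Sabouraud dextrose agar and incubated at 35°C. Reading was at 48–72 h for yeasts and up to 7 days for molds. MFC was the lowest concentration with no colonies.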

Cryptococcus neoformans [3] = experiment: Antifungal activity against Cryptococcus neoformans 05-202523 after 48 to 72 hrs; type: functional; procedure, shortened: as §2
Aspergillus fumigatus [4] = experiment: Antifungal activity against Aspergillus fumigatus ATCC 204305 after 48 to 72 hrs; type: functional
Procedure, shortened: (§3)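 CLSI M38-A2 broth microdilution for molds in RPMI 1640 with L-glutamine and no bicarbonate, buffered with 0.165 M MOPS to pH 7.0. Compounds were dissolved in water and tested at 0.175–87.5 μM final, 35°C, up to 7 days. MIC was read visually as 100% inhibition versus growth control. For MFC, clear wells were plated on SDA and the lowest concentration with no colonies taken. Each isolate was run in duplicate, two independent experiments.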

Aspergillus fumigatus [5] = experiment: Antifungal activity against Aspergillus fumigatus 05-203114 after 48 to 72 hrs; type: functional; procedure, shortened: as §3
Aspergillus flavus [6] = experiment: Antifungal activity against Aspergillus flavus ATCC 204304 after 48 to 72 hrs; type: functional; procedure, shortened: as §2
Aspergillus terreus [7] = experiment: Antifungal activity against Aspergillus terreus 05-202844 after 48 to 72 hrs; type: functional; procedure, shortened: as §2
[8] = system: Cunninghamella bertholletiae; experiment: Antifungal activity against Cunninghamella bertholletiae 99-12187 after 48 to 72 hrs; type: functional; conditions: in the assay text read “for up to 7 days” for “after 48 to 72 hrs”; procedure, shortened: as §2
Exophiala spinifera [9] = experiment: Antifungal activity against Exophiala spinifera 03-200803 after 24 to 72 hrs by broth microdilution method; type: functional
Procedure, shortened: (§4)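 Mold isolates subcultured on potato dextrose agar, then tested by CLSI M38-A2 broth microdilution in RPMI 1640 (L-glutamine, no bicarbonate) buffered to pH 7.0 with 0.165 M MOPS. Compounds were dissolved in water and tested at a final 0.175–87.5 μM. Plates were incubated at 35°C. MIC was read visually as the lowest concentration giving 100% inhibition versus the growth control. Each isolate was run in duplicate in two independent experiments.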

Fusarium solani [10] = experiment: Antifungal activity against Fusarium solani 04-203102 after 24 to 72 hrs by broth microdilution method; type: functional; procedure, shortened: as §4
[11] = Antifungal activity against Paecilomyces lilacinus 05-200601 after 24 to 72 hrs by broth microdilution method; type: functional; conditions: Purpureocillium lilacinum; procedure, shortened: as §4
Rhizopus arrhizus [12] = experiment: Antifungal activity against Rhizopus oryzae 05-203111 after 24 to 72 hrs by broth microdilution method; type: functional; procedure, shortened: as §4
Candida parapsilosis [13] = experiment: Antifungal activity against Candida parapsilosis 04-202398 after 48 to 72 hrs; type: functional; conditions: Lodderomyces parapsilosis
Procedure, shortened: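 CLSI M27-A3 broth microdilution for yeasts in RPMI 1640 with L-glutamine and no bicarbonate, buffered with 0.165 M MOPS to pH 7.0. Compounds were dissolved in water and tested at 0.175–87.5 μM final, 35°C. MIC was read visually at 24–72 h as 100% inhibition versus growth control. For MFC, 30 μl from clear wells went onto SDA at 35°C for 48–72 h, reading the lowest concentration without colonies. Duplicates, two independent runs.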

Aspergillus fumigatus [14] = experiment: Antifungal activity against Aspergillus fumigatus 05-203114 after 24 to 72 hrs by broth microdilution method; type: functional
Procedure, shortened: (§5)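 Broth microdilution MIC per CLSI M27-A3 (yeasts) or M38-A2 (molds). RPMI 1640 with L-glutamine, without bicarbonate, buffered to pH 7.0 with 0.165 M MOPS. Final test range for the compounds was 0.175–87.5 μM. Incubation at 35°C with visual reading at 24–72 h. MIC was the lowest concentration giving 100% inhibition versus the growth control (azoles 50% or 100%, by organism). Each isolate was run in duplicate in two independent experiments.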

Aspergillus flavus [15] = experiment: Antifungal activity against Aspergillus flavus ATCC 204304 after 24 to 72 hrs by broth microdilution method; type: functional; procedure, shortened: as §5
Aspergillus flavus [16] = experiment: Antifungal activity against Aspergillus flavus 05-203758 after 24 to 72 hrs by broth microdilution method; type: functional; procedure, shortened: as §5
Aspergillus terreus [17] = experiment: Antifungal activity against Aspergillus terreus 05-202844 after 24 to 72 hrs by broth microdilution method; type: functional; procedure, shortened: as §5
Lomentospora prolificans [18] = experiment: Antifungal activity against Scedosporium prolificans 05-203060 after 24 to 72 hrs by broth microdilution method; type: functional; procedure, shortened: as §4
Scedosporium apiospermum = experiment: Antifungal activity against Scedosporium apiospermum 05-203100 after 24 to 72 hrs by broth microdilution method; type: functional; procedure, shortened: as §4
[19] = system: Cunninghamella bertholletiae; experiment: Antifungal activity against Cunninghamella bertholletiae 99-12187 after 24 to 72 hrs by broth microdilution method; type: functional; procedure, shortened: as §5
Lichtheimia corymbifera [20] = experiment: Antifungal activity against Absidia corymbifera 04-200170 after 24 to 72 hrs by broth microdilution method; type: functional; procedure, shortened: as §5
Aspergillus fumigatus [21] = experiment: Antifungal activity against Aspergillus fumigatus ATCC 204305 after 24 to 72 hrs by broth microdilution method; type: functional; procedure, shortened: as §5
[22] = system: Cryptococcus gattii species complex; experiment: Antifungal activity against Cryptococcus gattii 05-200122 after 24 to 72 hrs by broth microdilution method; type: functional, Cryptococcus bacillisporus; procedure, shortened: as §5
Cryptococcus neoformans [23] = experiment: Antifungal activity against Cryptococcus neoformans 05-202523 after 24 to 72 hrs by broth microdilution method; type: functional; procedure, shortened: as §5
Cryptococcus neoformans [24] = experiment: Antifungal activity against Cryptococcus neoformans ATCC 90112 after 24 to 72 hrs by broth microdilution method; type: functional; procedure, shortened: as §5
Candida tropicalis = experiment: Antifungal activity against Candida tropicalis 04-202361 after 24 to 72 hrs by broth microdilution method; type: functional; procedure, shortened: as §5
Nakaseomyces glabratus = experiment: Antifungal activity against Candida glabrata 04-202345 after 24 to 72 hrs by broth microdilution method; type: functional; procedure, shortened: as §5
Candida parapsilosis [25] = experiment: Antifungal activity against Candida parapsilosis 04-202398 after 24 to 72 hrs by broth microdilution method; type: functional; conditions: Lodderomyces parapsilosis; procedure, shortened: as §5
Pichia kudriavzevii [26] = experiment: Antifungal activity against Candida krusei 04-202328 after 24 to 72 hrs by broth microdilution method; type: functional; procedure, shortened: as §5
Candida parapsilosis [27] = experiment: Antifungal activity against Candida parapsilosis ATCC 22019 after 24 to 72 hrs by broth microdilution method; type: functional; conditions: Lodderomyces parapsilosis; procedure, shortened: as §5
Pichia kudriavzevii [28] = experiment: Antifungal activity against Candida krusei ATCC 6258 after 24 to 72 hrs by broth microdilution method; type: functional; procedure, shortened: as §5
Candida albicans [29] = experiment: Antifungal activity against Candida albicans ATCC 10231 after 24 to 72 hrs by broth microdilution method; type: functional; procedure, shortened: as §5
Candida albicans [30] = experiment: Antifungal activity against Candida albicans ATCC 90028 after 24 to 72 hrs by broth microdilution method; type: functional; procedure, shortened: as §5
Lichtheimia corymbifera [31] = experiment: Antifungal activity against Absidia corymbifera 04-200170 after 48 to 72 hrs; type: functional; procedure, shortened: as §3
[32] = Antifungal activity against Exophiala jeanselmei 03-200268 after 24 to 72 hrs by broth microdilution method; type: functional; procedure, shortened: as §5
[33] = Antifungal activity against Exophiala jeanselmei 03-200268 after 48 to 72 hrs; type: functional; procedure, shortened: as §3
Exophiala spinifera [34] = experiment: Antifungal activity against Exophiala spinifera 03-200803 after 48 to 72 hrs; type: functional; procedure, shortened: as §3
Rhizopus arrhizus [35] = experiment: Antifungal activity against Rhizopus oryzae 05-203111 after 48 to 72 hrs; type: functional; procedure, shortened: as §1
Lomentospora prolificans [36] = experiment: Antifungal activity against Scedosporium prolificans 05-203060 after 48 to 72 hrs; type: functional; procedure, shortened: as §3
Candida parapsilosis [37] = experiment: Antifungal activity against Candida parapsilosis ATCC 22019 after 48 to 72 hrs; type: functional; conditions: Lodderomyces parapsilosis; procedure, shortened: as §2
Pichia kudriavzevii [38] = experiment: Antifungal activity against Candida krusei ATCC 9258 after 24 to 72 hrs by broth microdilution method; type: functional; procedure, shortened: as §5

SMILES | MFC (Aspergillus terreus [7]) | MIC (Exophiala spinifera [9]) | MIC (Fusarium solani [10]) | MIC [11] | MIC (Rhizopus arrhizus [12]) | MIC (Aspergillus fumigatus [14]) | MIC (Aspergillus flavus [15]) | MIC (Aspergillus flavus [16]) | MIC (Aspergillus terreus [17]) | MIC (Lomentospora prolificans [18]) | MIC (Scedosporium apiospermum) | MIC [19] | MIC (Lichtheimia corymbifera [20]) | MIC (Aspergillus fumigatus [21]) | MIC [22] | MIC (Cryptococcus neoformans [23]) | MIC (Cryptococcus neoformans [24]) | MIC (Candida tropicalis) | MIC (Nakaseomyces glabratus) | MIC (Candida parapsilosis [25]) | other results
CCCCC(CCCC)c1cc[n+](CCCCCCCCCCCC[n+]2ccc(C(CCCC)CCCC)c(C)c2)cc1C.[Cl-].[Cl-] | 14.9 µg/mL | 1.86 µg/mL | 29.8 µg/mL | 59.7 µg/mL | 3.7 µg/mL | 14.9 µg/mL | 14.9 µg/mL | 59.7 µg/mL | 3.7 µg/mL | 3.7 µg/mL | 1.86 µg/mL | 14.9 µg/mL | 29.8 µg/mL | 14.9 µg/mL | 1.86 µg/mL | 3.7 µg/mL | 1.86 µg/mL | 1.86 µg/mL | 1.86 µg/mL | 14.9 µg/mL | MFC (Fusarium solani [1]): 59.7 µg/mL; MFC (Cryptococcus neoformans [2]): 3.7 µg/mL; MFC (Cryptococcus neoformans [3]): 7.5 µg/mL; MFC (Aspergillus fumigatus [4]): 29.8 µg/mL; MFC (Aspergillus fumigatus [5]): 59.7 µg/mL; MFC (Aspergillus flavus [6]): 59.7 µg/mL; MFC [8]: 29.8 µg/mL; MFC (Candida parapsilosis [13]): 29.8 µg/mL; MIC (Pichia kudriavzevii [26]): 3.7 µg/mL; MIC (Candida parapsilosis [27]): 1.86 µg/mL; MIC (Pichia kudriavzevii [28]): 3.7 µg/mL; MIC (Candida albicans [29]): 1.86 µg/mL; MIC (Candida albicans [30]): 1.86 µg/mL; MFC (Lichtheimia corymbifera [31]): 59.7 µg/mL; MIC [32]: 3.7 µg/mL
CCCCCc1cccc[n+]1CCCCCCCCCCCC[n+]1ccccc1CCCCC.[Cl-].[Cl-] | 1.48 µg/mL | 0.37 µg/mL | 23.7 µg/mL | > 47.3 µg/mL | 2.96 µg/mL | > 47.3 µg/mL | > 47.3 µg/mL | > 47.3 µg/mL | 0.74 µg/mL | 1.48 µg/mL | 1.48 µg/mL | 47.3 µg/mL | > 47.3 µg/mL | > 47.3 µg/mL | 1.48 µg/mL | 47.3 µg/mL | 5.9 µg/mL | 0.74 µg/mL | 0.37 µg/mL | 47.3 µg/mL | MFC [33]: 2.96 µg/mL; MFC (Exophiala spinifera [34]): 0.74 µg/mL; MFC (Rhizopus arrhizus [35]): 5.9 µg/mL; MFC (Lomentospora prolificans [36]): 5.9 µg/mL; MFC (Candida parapsilosis [37]): 1.48 µg/mL; MIC (Pichia kudriavzevii [38]): 23.7 µg/mL; MIC (Pichia kudriavzevii [26]): 23.7 µg/mL; MIC (Candida parapsilosis [27]): 0.74 µg/mL; MIC (Pichia kudriavzevii [28]): 23.7 µg/mL; MIC (Candida albicans [29]): 1.48 µg/mL; MIC (Candida albicans [30]): 1.48 µg/mL; MIC [32]: 0.74 µg/mL
